Test results from ChEMBL document CHEMBL3593186, “Synthesis, β-hematin inhibition studies and antimalarial evaluation of dehydroxy isotebuquine derivatives against Plasmodium berghei” (Bioorg Med Chem, 2015).

Key:
[1] = system: Plasmodium berghei; experiment: Antimalarial activity against chloroquine susceptible Plasmodium berghei ANKA infected in Balb-C mouse assessed as reduction of parasitemia at 20 mg/kg, ip qd for 4 days by Giemsa staining (reference value: 65.20 +/- 2.58%); format: functional; set-up: scale not given: the % may be the effect or the level left
[2] = Inhibition of haemozoin formation using hemin chloride assessed as beta-hematin formation at 5 to 100 uM after 48 hrs; format: physicochemical
How it was run: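 Hemin chloride (4 mM in DMSO) was mixed with compound in DMSO at 100–5 µM, in triplicate. Water or DMSO served as controls. β-Hematin formation was started with 0.2 M acetate buffer, pH 4.4, and run for 48 h at 37 °C. The pellet was washed with DMSO, dissolved in 0.2 N NaOH, diluted 1:2 in 0.1 N NaOH and read at 405 nm, giving % inhibition of haemozoin formation.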

[3] = system: Plasmodium berghei; experiment: Antimalarial activity against chloroquine susceptible Plasmodium berghei ANKA infected in Balb-C mouse assessed as host survival days at 20 mg/kg, ip qd for 4 days (reference value: 6.80 +/- 0.70 days); format: functional
[4] = system: Mus musculus; experiment: Toxicity in chloroquine susceptible Plasmodium berghei ANKA infected Balb-C mouse at 20 mg/kg, ip qd for 4 days; format: organism-based; conditions: in vivo, 96 h
[5] = system: Plasmodium berghei; experiment: Antimalarial activity against chloroquine susceptible Plasmodium berghei ANKA infected in Balb-C mouse assessed as host survival days at 25 mg/kg, ip qd for 4 days (reference value: 6.80 +/- 0.70 days); format: functional
[6] = system: Plasmodium berghei; experiment: Antimalarial activity against chloroquine susceptible Plasmodium berghei ANKA infected in Balb-C mouse assessed as reduction of parasitemia at 25 mg/kg, ip qd for 4 days by Giemsa staining (reference value: 65.20 +/- 2.58%); format: functional

SMILES	Activity [1] [%]	inhibition (INH) [2] [%]	Survival [3] [days]	Activity [4]	Survival [5] [days]	Parasitemia [6] [%]
CCN(CC)Cc1ccc(Nc2ccnc3cc(Cl)ccc23)cc1-c1ccccc1.Cl	3.2	98.45	25.2			
Cl.Clc1ccc2c(Nc3ccc(CN4CCCCC4)c(-c4ccccc4)c3)ccnc2c1	1.8	97.08	28.4	Non-toxic		
Cl.Clc1ccc2c(Nc3ccc(CN4CCOCC4)c(-c4ccccc4)c3)ccnc2c1	6.5	98.04	23.2			
Cl.Clc1ccc2c(Nc3ccc(CN4CCCC4)c(-c4ccccc4)c3)ccnc2c1	2.1	98.49	28.6	Non-toxic		
CN1CCN(Cc2ccc(Nc3ccnc4cc(Cl)ccc34)cc2-c2ccc(Cl)cc2)CC1.Cl		1.61				
Cl.Clc1ccc(-c2cc(Nc3ccnc4cc(Cl)ccc34)ccc2CN2CCCCC2)cc1	7.3	97.21	26			
Cl.Clc1ccc(-c2cc(Nc3ccnc4cc(Cl)ccc34)ccc2CN2CCOCC2)cc1		2.03				
Cl.Clc1ccc(-c2cc(Nc3ccnc4cc(Cl)ccc34)ccc2CN2CCCC2)cc1	2	97.25	27.3	Non-toxic		
CCN(CC)CCCC(C)Nc1ccnc2cc(Cl)ccc12 (stereo unspecified) [CHLOROQUINE]		98.57			29.4	0.6
